How the values were obtained:
TcCYP51 = TcCYP51 (Trypanosoma cruzi, UniProt Q7Z1V1); experiment: Binding affinity by UV-vis spectroscopy
In short: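 Recombinant TcCYP51 at 1 μM in 100 mM potassium phosphate, pH 7.5, with 10% glycerol, at 23°C, in a 1-cm quartz cuvette. Titrated stepwise with test compound from a 100 μM DMSO stock, with equal solvent added to the reference cuvette. The absorbance shift between 425 and 390 nm was fitted to the quadratic tight-binding equation to give KD.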

[1] = system: Trypanosoma cruzi (CA-I/72 trypomastigotes) in mouse C2C12 myoblasts; experiment: EC50 in cell-based assay using T. cruzi-infected mouse C2C12 myoblasts; conditions: highest concentration 10 μM

TcCYP51, sequence (Q7Z1V1 whole entry): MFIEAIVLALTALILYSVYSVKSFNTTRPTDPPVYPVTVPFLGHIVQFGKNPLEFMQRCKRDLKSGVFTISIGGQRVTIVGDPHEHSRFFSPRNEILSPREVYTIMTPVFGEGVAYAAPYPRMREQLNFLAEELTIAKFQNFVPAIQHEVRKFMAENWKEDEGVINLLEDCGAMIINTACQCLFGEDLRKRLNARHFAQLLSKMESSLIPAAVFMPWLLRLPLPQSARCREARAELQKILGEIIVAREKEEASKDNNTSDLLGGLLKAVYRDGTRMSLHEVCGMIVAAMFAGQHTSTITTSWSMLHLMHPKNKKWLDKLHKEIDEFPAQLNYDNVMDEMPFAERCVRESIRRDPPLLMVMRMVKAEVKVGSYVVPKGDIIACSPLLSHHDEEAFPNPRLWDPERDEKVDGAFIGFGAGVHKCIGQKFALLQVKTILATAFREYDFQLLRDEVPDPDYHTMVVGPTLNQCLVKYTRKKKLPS

SMILES	Kd (TcCYP51) [nM]	anti-T. cruzi potency in cell culture, in words [1]
O=C(N[C@H](Cc1c[nH]c2ccccc12)C(=O)Nc1ccncc1)c1ccc(N2CCN(S(=O)(=O)c3cccs3)CC2)cc1F [compound 3, (R)-N-(3-(1H-Indol-3-yl)-1-oxo-1-(pyridin-4-ylamino)propan-2-yl)-2-fluoro-4-(4-(thiophen-2-ylsulfonyl)piperazin-1-yl)benzamide]	≤ 10	sub-nanomolar
N#Cc1ccc(S(=O)(=O)N2CCN(c3ccc(C(=O)N[C@H](Cc4c[nH]c5ccccc45)C(=O)Nc4ccncc4)c(F)c3)CC2)cc1 [compound 4, (R)-N-(3-(1H-Indol-3-yl)-1-oxo-1-(pyridin-4-ylamino)propan-2-yl)-4-(4-((4-cyanophenyl)sulfonyl)piperazin-1-yl)-2-fluorobenzamide]	47 ± 19	
O=C(N[C@H](Cc1c[nH]c2ccccc12)C(=O)Nc1ccncc1)c1ccc(N2CCN(S(=O)(=O)c3cccnc3)CC2)cc1F [compound 5, (R)-N-(3-(1H-Indol-3-yl)-1-oxo-1-(pyridin-4-ylamino)propan-2-yl)-2-fluoro-4-(4-(pyridin-3-ylsulfonyl)piperazin-1-yl)benzamide]	15 ± 6	inhibited T. cruzi at the low micromolar concentrations
O=C(N[C@H](Cc1c[nH]c2ccccc12)C(=O)Nc1ccncc1)c1ccc(N2CCN(S(=O)(=O)c3ccc(C(F)(F)F)cc3)CC2)cc1F [compound 6, (R)-N-(3-(1H-Indol-3-yl)-1-oxo-1-(pyridin-4-ylamino)propan-2-yl)-2-fluoro-4-(4-((4-(trifluoromethyl)phenyl)sulfonyl)piperazin-1-yl)benzamide]	≤ 10	inhibited T. cruzi at the low micromolar concentrations
COC(=O)c1sccc1S(=O)(=O)N1CCN(c2ccc(C(=O)N[C@H](Cc3c[nH]c4ccccc34)C(=O)Nc3ccncc3)c(F)c2)CC1 [compound 7, (R)-methyl 3-((4-(4-((3-(1H-Indol-3-yl)-1-oxo-1-(pyridin-4-ylamino)propan-2-yl)carbamoyl)-3-fluorophenyl)piperazin-1-yl)sulfonyl)thiophene-2-carboxylate]	20 ± 7	inhibited T. cruzi at the low micromolar concentrations
O=C(O)c1ccc(S(=O)(=O)N2CCN(c3ccc(C(=O)N[C@H](Cc4c[nH]c5ccccc45)C(=O)Nc4ccncc4)c(F)c3)CC2)cc1 [compound 8, (R)-4-((4-(4-((3-(1H-Indol-3-yl)-1-oxo-1-(pyridin-4-ylamino)propan-2-yl)carbamoyl)-3-fluorophenyl)piperazin-1-yl)sulfonyl)benzoic acid]	20 ± 7	failed to elicit T. cruzi inhibition in cell culture at ≤10 μM
O=C(N[C@H](Cc1c[nH]c2ccccc12)C(=O)Nc1ccncc1)c1ccc(N2CCN(S(=O)(=O)c3ccsc3C(=O)O)CC2)cc1F [compound 9, (R)-3-((4-(4-((3-(1H-Indol-3-yl)-1-oxo-1-(pyridin-4-ylamino)propan-2-yl)carbamoyl)-3-fluorophenyl)piperazin-1-yl)sulfonyl)thiophene-2-carboxylic acid]	≤ 10	failed to elicit T. cruzi inhibition in cell culture at ≤10 μM
O=C(N[C@H](Cc1c[nH]c2ccccc12)C(=O)Nc1ccncc1)c1ccc(N2CCN(S(=O)(=O)C3CC3)CC2)cc1F [compound 10, (R)-N-(3-(1H-Indol-3-yl)-1-oxo-1-(pyridin-4-ylamino)propan-2-yl)-4-(4-(cyclopropylsulfonyl)piperazin-1-yl)-2-fluorobenzamide]	25 ± 6	failed to elicit T. cruzi inhibition in cell culture at ≤10 μM
CS(=O)(=O)N1CCN(c2ccc(C(=O)N[C@H](Cc3c[nH]c4ccccc34)C(=O)Nc3ccncc3)c(F)c2)CC1 [compound 11, (R)-N-(3-(1H-Indol-3-yl)-1-oxo-1-(pyridin-4-ylamino)propan-2-yl)-2-fluoro-4-(4-(methylsulfonyl)piperazin-1-yl)benzamide]	19 ± 4	failed to elicit T. cruzi inhibition in cell culture at ≤10 μM

— publication PMC4091728 (Chembiochem : a European journal of chemical biology, 2014)
